Reference: ChEMBL document CHEMBL1125331, “6-Hydroxy-3-n-propyl-2,3,4,5-tetrahydro-1H-3-benzazepine and analogs: new centrally acting 5-HT1A receptor agonists” (J Med Chem, 1992)
“And” between values parts separate entries of the source, which are not always exact repeats. Identical values can stand only once.

Experiments:
Rattus norvegicus [1] = test: Effect evaluated in vivo on 5-HTP accumulation in limbic system at a dose 3.1 umol/kg (s.c.); format: functional
Method in brief: (§1)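 Male Sprague-Dawley rats (200–300 g) were pretreated with reserpine 5 mg/kg sc 18 h before. Test compound was given sc at 5 mL/kg in neutral solution. 5-HT synthesis rate was indexed by […] 5-HTP accumulation after decarboxylase inhibition with NSD 1015, measured by HPLC-electrochemical detection. Dose-response used 4–6 dose levels, n = 4.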

Rattus norvegicus [2] = test: Effect evaluated in vivo on 5-HTP accumulation in limbic system at a dose 50 umol/kg (s.c.); format: functional; method in brief: as §1
Rattus norvegicus [3] = test: Effect evaluated in vivo on 5-HTP accumulation in corpus striatum at a dose 3.1 umol/kg (s.c.); format: functional
Method in brief: (§2)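 Male Sprague-Dawley rats (200–300 g) were pretreated with reserpine 5 mg/kg sc 18 h beforehand. Test drug was given at neutral pH, 5 mL/kg. Aromatic amino acid decarboxylase was blocked with NSD 1015. 5-HTP in the dissected brain region was assayed by HPLC with electrochemical detection.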

Rattus norvegicus [4] = test: Effect evaluated in vivo on 5-HTP accumulation in corpus striatum at ED50 umol/kg after subcutaneous administration; format: functional; conditions: sc; method in brief: as §2
Rattus norvegicus [5] = test: Effect evaluated in vivo on 5-HTP accumulation in limbic system after subcutaneous administration; format: functional; conditions: sc; method in brief: as §2
Rattus norvegicus [6] = test: Effect evaluated in vivo on 5-HTP accumulation in corpus striatum at a dose 50 umol/kg (s.c.); format: functional; method in brief: as §2
Rattus norvegicus [7] = test: Effect evaluated in vivo on 5-HTP accumulation in limbic system at a dose 12.5 umol/kg (s.c.); format: functional; method in brief: as §1
Rattus norvegicus [8] = test: Effect evaluated in vivo on 5-HTP accumulation in NE-rich hemispheres at ED50 umol/kg after subcutaneous administration; format: functional; conditions: sc; method in brief: as §2
Rattus norvegicus [9] = test: Effect evaluated in vivo on 5-HTP accumulation in NE-rich hemispheres at a 12.5 dose uM/kg(sc); format: functional; method in brief: as §2
Rattus norvegicus [10] = test: Effect evaluated in vivo on 5-HTP accumulation in NE-rich hemispheres at a 3.1 dose uM/kg(sc); format: functional; method in brief: as §2
Rattus norvegicus [11] = test: Effect evaluated in vivo on 5-HTP accumulation in NE-rich hemispheres at a 50 dose uM/kg(sc); format: functional; method in brief: as §2
Rattus norvegicus [12] = test: Effect evaluated in vivo on 5-HTP accumulation in corpus striatum after subcutaneous administration; format: functional; method in brief: as §2
Rattus norvegicus [13] = test: The compound was tested in vivo for locomotor activity in rats at 0.2 umol/kg after subcutaneous administration
D(2) dopamine receptor = D(2) dopamine receptor (Rattus norvegicus, UniProt P61169); test: Inhibitory activity against Dopamine receptor D2 in rats using [3H]spiperone as radioligand
D(2) dopamine receptor, sequence (P61169 whole entry): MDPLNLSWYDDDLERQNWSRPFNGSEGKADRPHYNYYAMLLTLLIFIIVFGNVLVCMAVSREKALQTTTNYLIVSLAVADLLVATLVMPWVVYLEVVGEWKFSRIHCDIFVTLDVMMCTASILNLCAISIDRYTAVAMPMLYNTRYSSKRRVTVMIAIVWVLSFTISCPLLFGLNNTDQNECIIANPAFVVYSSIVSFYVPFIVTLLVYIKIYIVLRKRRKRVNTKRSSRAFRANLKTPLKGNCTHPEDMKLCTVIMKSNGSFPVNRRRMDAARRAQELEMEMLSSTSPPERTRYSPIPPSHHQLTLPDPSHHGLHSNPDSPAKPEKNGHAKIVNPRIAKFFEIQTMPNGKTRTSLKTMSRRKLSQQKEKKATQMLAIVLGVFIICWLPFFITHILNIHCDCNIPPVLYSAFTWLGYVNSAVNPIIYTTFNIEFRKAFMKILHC
Method in brief: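 Rat striatal membranes in 50 mM potassium phosphate buffer pH 7.4 were incubated with 0.5 nM [3H]spiperone for 10 min at 37 °C. Specific binding was defined with 10 μM 6,7-ADTN.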

Rattus norvegicus [14] = test: Effect evaluated in vivo on 5-HTP accumulation in limbic system at a dose 25 umol/kg (s.c.); format: functional; method in brief: as §1
Rattus norvegicus [15] = test: Effect evaluated in vivo on 5-HTP accumulation in NE-rich hemispheres at a 0.20 dose uM/kg(sc); format: functional; method in brief: as §2
Rattus norvegicus [16] = test: Effect evaluated in vivo on 5-HTP accumulation in NE-rich hemispheres at a 0.39 dose uM/kg(sc); format: functional; method in brief: as §2
Rattus norvegicus [17] = test: Effect evaluated in vivo on 5-HTP accumulation in corpus striatum at a dose 1.56 umol/kg (s.c.); format: functional; method in brief: as §2
Rattus norvegicus [18] = test: Effect evaluated in vivo on 5-HTP accumulation in corpus striatum at a dose 100 umol/kg (s.c.); format: functional; method in brief: as §2
Rattus norvegicus [19] = test: Effect evaluated in vivo on 5-HTP accumulation in corpus striatum at a dose 25 umol/kg (s.c.); format: functional; method in brief: as §2
Rattus norvegicus [20] = test: Effect evaluated in vivo on 5-HTP accumulation in limbic system at a dose 0.20 umol/kg (s.c.); format: functional; method in brief: as §2
Rattus norvegicus [21] = test: Effect evaluated in vivo on 5-HTP accumulation in limbic system at a dose 0.39 umol/kg (s.c.); format: functional; method in brief: as §2
Rattus norvegicus [22] = test: Effect evaluated in vivo on 5-HTP accumulation in limbic system at a dose 1.56 umol/kg (s.c.); format: functional; method in brief: as §1
Rattus norvegicus [23] = test: Effect evaluated in vivo on 5-HTP accumulation in limbic system at a dose 100 umol/kg (s.c.); format: functional; method in brief: as §1
Rattus norvegicus [24] = test: Effect evaluated in vivo on 5-HTP accumulation in NE-rich hemispheres at a 1.56 dose uM/kg(sc); format: functional; method in brief: as §2
Rattus norvegicus [25] = test: Effect evaluated in vivo on 5-HTP accumulation in NE-rich hemispheres at a 100 dose uM/kg(sc); format: functional; method in brief: as §2
Rattus norvegicus [26] = test: Effect evaluated in vivo on 5-HTP accumulation in NE-rich hemispheres at a 25 dose uM/kg(sc); format: functional; method in brief: as §2
Rattus norvegicus [27] = test: Effect evaluated in vivo on 5-HTP accumulation in corpus striatum at a dose 0.20 umol/kg (s.c.); format: functional; method in brief: as §2
Rattus norvegicus [28] = test: Effect evaluated in vivo on 5-HTP accumulation in corpus striatum at a dose 0.39 umol/kg (s.c.); format: functional; method in brief: as §2
[29] = target: T1, 5-hydroxytryptamine receptor 1A (Rattus norvegicus, UniProt P19327); test: Inhibitory activity against 5-hydroxytryptamine 1A receptor in rats, using [3H]8-OH-DPAT as radioligand
T1 sequence (P19327 whole entry): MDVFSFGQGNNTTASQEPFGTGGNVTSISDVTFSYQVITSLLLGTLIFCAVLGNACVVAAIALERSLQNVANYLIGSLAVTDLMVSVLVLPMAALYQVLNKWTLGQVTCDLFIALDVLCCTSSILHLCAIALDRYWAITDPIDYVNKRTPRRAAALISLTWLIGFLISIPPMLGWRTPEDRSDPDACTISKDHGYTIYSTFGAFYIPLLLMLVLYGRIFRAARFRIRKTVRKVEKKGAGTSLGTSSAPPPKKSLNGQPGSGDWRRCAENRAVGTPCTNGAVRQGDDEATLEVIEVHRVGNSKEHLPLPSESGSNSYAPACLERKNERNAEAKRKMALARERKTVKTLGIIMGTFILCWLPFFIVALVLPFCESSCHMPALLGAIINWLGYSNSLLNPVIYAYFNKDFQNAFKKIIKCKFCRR
Method in brief: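 Rat whole-brain membranes (minus brainstem and cerebellum) in 50 mM Tris pH 8.0 with 120 mM NaCl, 4 mM CaCl2, 4 mM MgCl2 and 10 μM pargyline. Rapid filtration, then scintillation counting. Nonspecific binding defined with 10 μM 5-HT. IC50 by semi-log plot and linear regression.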

Rattus norvegicus [30] = test: Effect evaluated in vivo on 5-HTP accumulation in limbic system at a dose uM/kg(sc); format: functional; method in brief: as §1
Rattus norvegicus [31] = test: Effect evaluated in vivo on 5-HTP accumulation in corpus striatum at a dose uM/kg(sc); format: functional; method in brief: as §2
Rattus norvegicus [32] = test: Effect evaluated in vivo on 5-HTP accumulation in NE-rich hemispheres at a dose uM/kg(sc); format: functional; method in brief: as §2
Rattus norvegicus [33] = test: The compound was tested in vivo for locomotor activity in rats at 50 umol/kg after subcutaneous administration; format: functional
Method in brief: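 Male Sprague-Dawley rats received reserpine 5 mg/kg sc in the neck 18 h before testing. Test compound was given sc in the neck (n = 4). Rats were placed singly in photocell motility meters immediately after dosing, and counts were accumulated over 30 min (tests 9 a.m.–1 p.m.). Gross behaviour, including 5-HT syndrome, was observed throughout.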

Rattus norvegicus [34] = test: Effect evaluated in vivo on DA synthesis in limbic system at ED50 umol/kg after peroral administration; format: functional
Method in brief: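 Oral dosing in male Sprague-Dawley rats (200–300 g) pretreated with reserpine 5 mg/kg sc 18 h before. After decarboxylase inhibition with NSD 1015, brain 5-HTP or dopa accumulation (HPLC-electrochemical detection) indexed 5-HT synthesis, DA synthesis (limbic) or NE synthesis (hemispheres, mainly cortex).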

Rattus norvegicus [35] = test: Effect evaluated in vivo on DA synthesis in limbic system at ED50 umol/kg after subcutaneous administration; format: functional
Method in brief: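 Male Sprague-Dawley rats (200–300 g) pretreated with reserpine (5 mg/kg sc, 18 h before), then given the test drug sc; neutral solutions at 5 mL/kg. Dopa accumulation after decarboxylase inhibition with NSD 1015 indexes DA synthesis rate in limbic tissue, assayed by HPLC with electrochemical detection.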

Rattus norvegicus [36] = test: Effect evaluated in vivo on 5-HT synthesis in limbic system at ED50 umol/kg after subcutaneous administration; conditions: sc

## CN1CCc2cccc(O)c2CC1
Rattus norvegicus [1]
  Control: 106%
Rattus norvegicus [2]
  Control: 57%
Rattus norvegicus [3]
  Control: 104%
Rattus norvegicus [4]
  ED50: 11 µmol/kg
Rattus norvegicus [5]
  ED50: 10 µmol/kg
Rattus norvegicus [6]
  Control: 54%
Rattus norvegicus [7]
  Control: 72%
Rattus norvegicus [8]
  ED50: 12 µmol/kg
Rattus norvegicus [9]
  Control: 73%
Rattus norvegicus [10]
  Control: 96%
Rattus norvegicus [11]
  Control: 58%
Rattus norvegicus [12]
  Control: 70%
Rattus norvegicus [13]
  Locomotor activity: 6

## CCCN1CCc2ccc(O)cc2CC1
D(2) dopamine receptor
  IC50: 10000 nM
Rattus norvegicus [14]
  Control: 105%
Rattus norvegicus [15]
  Control: 128%
Rattus norvegicus [16]
  Control: 119%
Rattus norvegicus [17]
  Control: 110%
Rattus norvegicus [18]
  Control: 77%
Rattus norvegicus [19]
  Control: 107%
Rattus norvegicus [20]
  Control: 122%
Rattus norvegicus [21]
  Control: 121%
Rattus norvegicus [22]
  Control: 80%
Rattus norvegicus [23]
  Control: 81%
Rattus norvegicus [24]
  Control: 114%
Rattus norvegicus [25]
  Control: 78%
Rattus norvegicus [26]
  Control: 113%
Rattus norvegicus [27]
  Control: 118%
Rattus norvegicus [28]
  Control: 106%

## CCCCN1CCc2cccc(O)c2CC1
[29]
  IC50: 420 nM
D(2) dopamine receptor
  IC50: 12000 nM
Rattus norvegicus [30]
  Control: 84%
Rattus norvegicus [31]
  Control: 111%
Rattus norvegicus [32]
  Control: 108%
Rattus norvegicus [33]
  Locomotor activity: 19

## CCN1CCc2cccc(OC)c2CC1
[29]
  IC50: 210 nM
D(2) dopamine receptor
  IC50: 2200 nM
Rattus norvegicus [2]
  Control: 66%
Rattus norvegicus [6]
  Control: 66%
Rattus norvegicus [11]
  Control: 64%
Rattus norvegicus [33]
  Locomotor activity: 62

## CCCN(CCC)C1CCc2cccc(O)c2C1 (stereo not given) [8-OH-DPAT]
Rattus norvegicus [34]
  ED50: 3 µM/kg and 7.9 µM/kg and 7.6 µM/kg
Rattus norvegicus [35]
  ED50: 0.052 µM/kg and 0.063 µM/kg
Rattus norvegicus [36]
  ED50: 0.052 µmol/kg
Rattus norvegicus [13]
  Locomotor activity: 66
